Compound activity from PubChem BioAssay.
MT stabilizer – microtubule stabilization, imaging screen | HeLa tubulin immunostaining HCS, 24 h; share of cells brighter than vehicle mean+2SD | % tubulin-high responders, % at 10 µM | 200,000 compounds, 0.83% hits | AID 2205;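 active means plate Z-score above 3 for both tubulin-high and condensed-nucleus cell shares, with cell loss under 80%, at 10 µM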;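 further: anti alpha tubulin signal scored within the nucleus-defined area of each cell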
BaF3 tox – reduces parental Ba/F3 cell viability, JAK2V617F counter-screen. CellTiter-Glo ATP luminescence. inhibition, % at 5.6 µM. 220,000 compounds, 1.1% hits. AID 1486;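 active means inhibition above a per-campaign cutoff, the mean inhibition of all tested compounds plus 3 SD, cut at about 27% in these data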;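 further: 0% = DMSO wells and 100% = JAK Inhibitor I control wells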
Ba/F3 V617F tox – reduce viability of Ba/F3 cells dependent on JAK2V617F | AID 1446 | Ba/F3 EpoR-JAK2V617F viability, ATP luminescence | 220,000 compounds, 1.1% hits | inhibition, % at 5.6 µM;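 active means inhibition above the campaign mean plus 3 SD over all tested compounds, cut at about 24% in these data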;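 further: cytokine-independent growth of Ba/F3 cells driven by EpoR plus mutant JAK2; 0% = DMSO-treated cells and 100% = JAK inhibitor I control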
IEC-6 tox – kills IEC-6 intestinal cells in KLF5 counter-screen | IEC-6 cytotoxicity, luminescence viability | inhibition, % at 5 µM | 290,000 compounds, 0.78% hits | AID 1825; in the data active means inhibition above about 22%;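 further: 0% = plate median of test compound wells and 100% = cytotoxic reference compound wells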
APP 5UTR inh – APP translation inhibition. inhibition, % at 2 µM. 190,000 compounds, 0.82% hits. AID 1285. SH-SY5Y APP 5'UTR-luciferase reporter, luminescence;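 active means inhibition above a set limit, derived from the sample mean plus 3 SD, cut at about 45% in these data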
bCat nuc transl – modulators of beta-catenin nuclear translocation; nuclear translocation activity, % at 5 µM; HeLa beta-catenin nuclear translocation, immunofluorescence imaging; AID 1665; 190,000 compounds, 0.3% hits;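 active means nuclear translocation activity above 50% at 5 µM, with a well cell count of 50 or more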;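 further: per-cell ratio of nuclear to cytoplasmic median beta-catenin stain intensity; plate controls were DMSO negative control for no effect and GSK-3 inhibitor IX positive control for full effect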
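Test system: HeLa cells, endogenous beta-catenin; Compound: single 5 µM dose plus 0.02–20 µM confirmation series; Times: compound exposure 24 h at 37°C; Signal: fluorescence imaging of beta-catenin antibody stain plus DAPI; Read-out: % activation, nuclear-to-cytoplasmic median beta-catenin signal ratio per cell.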
BaF3 parental 2 – counter-screen for JAK2V617F inhibitors: parental Ba/F3 viability inhibitors; 580 compounds, 31% hits; CellTiter-Glo luminescence; cells kept alive by added IL-3; shares compounds with Ba/F3 V617F tox; inhibition, % at 5.6 µM;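 active means cell growth inhibition above the hit limit set in the earlier mutant JAK2 cell screen, cut at about 27% in these data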;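 further: plate controls were DMSO-treated cells for no effect and JAK Inhibitor I control wells for full effect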
JAK2V617F confrm – Ba/F3 EpoR-JAK2V617F viability loss, confirmation; shares compounds with Ba/F3 V617F tox; CellTiter-Glo luminescence; inhibition, % at 5.6 µM; 580 compounds, 66% hits;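 active means mean inhibition above the hit cutoff derived in the earlier primary screen, cut at about 25% in these data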;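 further: 0% = DMSO-treated cells and 100% = JAK inhibitor I control wells; higher means lower luminescence from reduced cell ATP and viability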
* = called active by the depositor. Rows were chosen to be rich in hits. Some 2.2% of all compounds tested hit in one or more screens of this group.

Results for Nc1ccc2nc(-c3cc(Cl)c(N)c(Cl)c3)[nH]c2c1 ?
MT stabilizer: 4.4; BaF3 tox: 19.6; Ba/F3 V617F tox: 24.3*; IEC-6 tox: 6.3; APP 5UTR inh: -44.5; bCat nuc transl: 1.5; BaF3 parental 2: 31.3*; JAK2V617F confrm: 53.1*

Results for CCCCC(=O)NC(c1ccc(N(CC)CC)cc1)c1ccc2cccnc2c1O (centres undefined) ?
IEC-6 tox: 10.6

How did OC(c1cc(-c2ccc(Cl)cc2)nc2ccccc12)C1CCCCN1 (centres undefined) do in these assays?
BaF3 tox: 1.8; Ba/F3 V617F tox: 65.1*; IEC-6 tox: 34.0*; bCat nuc transl: 35.6; BaF3 parental 2: 4.7; JAK2V617F confrm: 20.4

Results for COc1ccc(C)cc1NC(=O)c1ccc(S(=O)(=O)N2CCCCC2)cc1 ?
IEC-6 tox: -0.8

How did CS(=O)(=O)c1ccccc1-c1nnc(NC(=O)Cc2ccccc2)o1 do in these assays?
IEC-6 tox: -1.5

Results for Cn1c(/C=C/c2ccccc2)nc2ccccc2c1=O ?
IEC-6 tox: 3.3

Results for COc1ccc(C(=O)NC(=S)Nc2ccc3[nH]c(=O)[nH]c3c2)cc1 ?
IEC-6 tox: -2.1

What do the screens show for `Cc1ccccc1Nc1nc(N)nc(CCl)n1`?
BaF3 tox: -5.0; Ba/F3 V617F tox: 37.1*; IEC-6 tox: 13.9; bCat nuc transl: 1.0; BaF3 parental 2: -2.6; JAK2V617F confrm: 9.0

What do the screens show for `OC1(c2ccc(OC(F)F)cc2)CSC(=Nc2cccnc2)N1C1CC1` (centres undefined)?
MT stabilizer: 3.6; BaF3 tox: 16.8; Ba/F3 V617F tox: 28.8*; IEC-6 tox: 9.4; APP 5UTR inh: 2.5; bCat nuc transl: -0.6; BaF3 parental 2: 5.0; JAK2V617F confrm: 30.6*

How did COC1(OC)C(/C=C/c2ccc(C)cc2)C(C#N)(C#N)C1(OC)OC (centres undefined) do in these assays?
MT stabilizer: 3.9; BaF3 tox: 1.0; Ba/F3 V617F tox: 36.7*; IEC-6 tox: 3.3; APP 5UTR inh: -1.9; BaF3 parental 2: -1.5; JAK2V617F confrm: 50.3*

What do the screens show for `CC(=O)c1ccc(Sc2nnnn2-c2ccccc2)c([N+](=O)[O-])c1`?
MT stabilizer: 3.0; BaF3 tox: 2.7; Ba/F3 V617F tox: 44.1*; IEC-6 tox: 2.3; APP 5UTR inh: -37.7; bCat nuc transl: -0.4; BaF3 parental 2: 1.6; JAK2V617F confrm: 83.2*

How did Cc1ccc(-n2cnc3cc(NCc4cccs4)ccc32)cc1 do in these assays?
MT stabilizer: 0.7; BaF3 tox: 7.4; Ba/F3 V617F tox: 1.8; IEC-6 tox: -0.5; APP 5UTR inh: -21.1; bCat nuc transl: -0.7

How did CN(C)c1cccc(C(=O)N2CCCC(C(=O)c3cc(F)ccc3F)C2)c1 (centres undefined) do in these assays?
MT stabilizer: 1.6; BaF3 tox: 1.1; Ba/F3 V617F tox: -1.5; IEC-6 tox: -1.0; APP 5UTR inh: 12.0; bCat nuc transl: -1.2

Results for C=CCNC(=S)NNC(=O)c1cccn(Cc2ccc(Cl)cc2Cl)c1=O ?
MT stabilizer: 2.6; BaF3 tox: -3.4; Ba/F3 V617F tox: 29.5*; IEC-6 tox: -2.8; APP 5UTR inh: -0.1; bCat nuc transl: 3.1; BaF3 parental 2: -1.3; JAK2V617F confrm: 0.1

Results for CCC(C)C(=O)Nc1c2c(nc3c1CCC3)CCCC2 (centres undefined) ?
MT stabilizer: 1.2; BaF3 tox: 18.0; Ba/F3 V617F tox: 31.9*; IEC-6 tox: 7.6; APP 5UTR inh: 14.6; bCat nuc transl: -6.8; BaF3 parental 2: -6.1; JAK2V617F confrm: -19.9

What do the screens show for `Nc1nonc1-n1nnc(C(=O)N/N=C/c2ccccc2)c1CN1CCc2ccccc21`?
IEC-6 tox: -1.4

Results for CCCOc1ccc(Cc2nc(N)nc(N)n2)cc1 ?
MT stabilizer: 5.1; BaF3 tox: 11.8; Ba/F3 V617F tox: 39.8*; IEC-6 tox: 6.1; APP 5UTR inh: 1.1; bCat nuc transl: -2.6; BaF3 parental 2: 8.4; JAK2V617F confrm: 18.5
